{
  "source": "paper PMC6634314",
  "about": "(Cell chemical biology, 2019)",
  "key": {"CDK9": {"system": "CDK9", "assay": "MIB washout assay", "type": "binding, Human", "conditions": "H23 cells, 1 μM 4h, MIB pulldown ratio SM1-71/SM1-71-R"}, "LIMK1": {"biological_target": "LIMK1 (Homo sapiens, UniProt P53667)", "sequence (P53667 whole entry)": "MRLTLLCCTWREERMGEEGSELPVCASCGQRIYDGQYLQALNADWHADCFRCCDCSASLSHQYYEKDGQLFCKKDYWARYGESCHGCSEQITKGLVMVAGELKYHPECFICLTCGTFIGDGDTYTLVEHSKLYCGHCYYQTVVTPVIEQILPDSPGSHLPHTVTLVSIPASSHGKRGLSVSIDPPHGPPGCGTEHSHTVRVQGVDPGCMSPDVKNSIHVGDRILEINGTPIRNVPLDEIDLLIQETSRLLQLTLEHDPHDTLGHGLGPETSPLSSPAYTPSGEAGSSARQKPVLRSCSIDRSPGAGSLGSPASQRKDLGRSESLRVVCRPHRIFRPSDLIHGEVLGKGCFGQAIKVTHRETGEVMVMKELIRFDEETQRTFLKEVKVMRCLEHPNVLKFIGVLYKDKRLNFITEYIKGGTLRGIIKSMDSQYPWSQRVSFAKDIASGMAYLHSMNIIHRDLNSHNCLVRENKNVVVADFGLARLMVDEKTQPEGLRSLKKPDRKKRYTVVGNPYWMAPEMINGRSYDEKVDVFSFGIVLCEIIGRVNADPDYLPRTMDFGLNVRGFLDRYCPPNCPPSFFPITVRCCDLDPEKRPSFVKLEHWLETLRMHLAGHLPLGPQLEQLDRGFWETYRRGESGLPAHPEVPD", "assay": "MIB washout assay", "type": "binding", "conditions": "H23 cells, 1 μM 4h, MIB pulldown ratio SM1-71/SM1-71-R"}, "EPHA10": {"system": "EPHA10", "assay": "MIB washout assay", "type": "binding, Human", "conditions": "H23 cells, 1 μM 4h, MIB pulldown ratio SM1-71/SM1-71-R"}, "MAPK1 [1]": {"system": "MAPK1", "assay": "MIB washout assay", "type": "binding, Human", "conditions": "H23 cells, 1 μM 4h, MIB pulldown ratio SM1-71/SM1-71-R"}, "MAPK1 [2]": {"biological_target": "MAPK1 (Homo sapiens, UniProt P28482)", "sequence (P28482 whole entry, species assumed)": "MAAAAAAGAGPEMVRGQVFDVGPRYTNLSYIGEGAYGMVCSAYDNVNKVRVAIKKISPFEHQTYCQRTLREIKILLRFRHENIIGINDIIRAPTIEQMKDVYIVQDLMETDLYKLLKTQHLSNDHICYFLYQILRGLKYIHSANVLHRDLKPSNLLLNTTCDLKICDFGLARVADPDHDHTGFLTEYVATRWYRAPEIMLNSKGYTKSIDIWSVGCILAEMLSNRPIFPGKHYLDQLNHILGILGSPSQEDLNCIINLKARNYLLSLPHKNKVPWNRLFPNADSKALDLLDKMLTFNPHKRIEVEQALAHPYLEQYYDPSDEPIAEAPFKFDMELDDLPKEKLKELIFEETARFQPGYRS", "assay": "mass shift assay", "type": "binding", "conditions": "incubated 4 and 24h", "method_in_brief": "(§1)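 Kinase protein at 0.12 mM in 10 mM HEPES pH 7.5, 500 mM NaCl, incubated with 0.2 mM test compound at 4°C for 4 h and 24 h. Samples were diluted in 0.1% formic acid and desalted on a C3 pre-column. ESI-TOF was run in positive mode at 120 V, and intact mass was obtained by deconvolution to detect the adduct.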"}, "INSR": {"system": "INSR", "assay": "MIB washout assay", "type": "binding, Human", "conditions": "H23 cells, 1 μM 4h, MIB pulldown ratio SM1-71/SM1-71-R"}, "CSNK1G1": {"system": "CSNK1G1", "assay": "MIB washout assay", "type": "binding, Human", "conditions": "H23 cells, 1 μM 4h, MIB pulldown ratio SM1-71/SM1-71-R"}, "SRC": {"biological_target": "SRC (Homo sapiens, UniProt P12931)", "sequence (P12931 whole entry)": "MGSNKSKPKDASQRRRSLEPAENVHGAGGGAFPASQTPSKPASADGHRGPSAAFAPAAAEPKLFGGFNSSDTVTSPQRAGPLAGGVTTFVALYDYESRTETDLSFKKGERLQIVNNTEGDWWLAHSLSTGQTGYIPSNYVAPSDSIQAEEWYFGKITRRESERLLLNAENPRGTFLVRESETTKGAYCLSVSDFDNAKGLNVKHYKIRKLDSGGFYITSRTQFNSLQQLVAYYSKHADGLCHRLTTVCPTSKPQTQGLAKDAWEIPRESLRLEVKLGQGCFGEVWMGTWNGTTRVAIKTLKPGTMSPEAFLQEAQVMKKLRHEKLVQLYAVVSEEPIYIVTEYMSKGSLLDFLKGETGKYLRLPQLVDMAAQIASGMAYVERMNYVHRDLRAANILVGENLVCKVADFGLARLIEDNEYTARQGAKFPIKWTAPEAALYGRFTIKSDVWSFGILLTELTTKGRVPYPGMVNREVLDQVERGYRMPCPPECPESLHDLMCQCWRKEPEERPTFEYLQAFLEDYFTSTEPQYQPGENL", "assay": "MIB dose-dependent kinase inhibition assay", "type": "binding", "conditions": "read-out: IC50 in the MIB assay, H23 cell lysate, overnight 4°C"}, "MAP2K1/2": {"biological_target": "MAP2K1/2", "assay": "MIB dose-dependent kinase inhibition assay", "type": "binding, Human", "conditions": "read-out: IC50 in the MIB assay, H23 cell lysate, overnight 4°C"}, "FGFR1": {"system": "FGFR1", "assay": "MIB washout assay", "type": "binding, Human", "conditions": "H23 cells, 1 μM 4h, MIB pulldown ratio SM1-71/SM1-71-R"}, "TEC": {"system": "TEC", "assay": "MIB washout assay", "type": "binding, Human"}, "TGFBR1": {"system": "TGFBR1", "assay": "MIB washout assay", "type": "binding, Human", "conditions": "H23 cells, 1 μM 4h, MIB pulldown ratio SM1-71/SM1-71-R"}, "AAK1": {"biological_target": "AAK1 (Homo sapiens, UniProt Q2M2I8)", "sequence (Q2M2I8 whole entry)": "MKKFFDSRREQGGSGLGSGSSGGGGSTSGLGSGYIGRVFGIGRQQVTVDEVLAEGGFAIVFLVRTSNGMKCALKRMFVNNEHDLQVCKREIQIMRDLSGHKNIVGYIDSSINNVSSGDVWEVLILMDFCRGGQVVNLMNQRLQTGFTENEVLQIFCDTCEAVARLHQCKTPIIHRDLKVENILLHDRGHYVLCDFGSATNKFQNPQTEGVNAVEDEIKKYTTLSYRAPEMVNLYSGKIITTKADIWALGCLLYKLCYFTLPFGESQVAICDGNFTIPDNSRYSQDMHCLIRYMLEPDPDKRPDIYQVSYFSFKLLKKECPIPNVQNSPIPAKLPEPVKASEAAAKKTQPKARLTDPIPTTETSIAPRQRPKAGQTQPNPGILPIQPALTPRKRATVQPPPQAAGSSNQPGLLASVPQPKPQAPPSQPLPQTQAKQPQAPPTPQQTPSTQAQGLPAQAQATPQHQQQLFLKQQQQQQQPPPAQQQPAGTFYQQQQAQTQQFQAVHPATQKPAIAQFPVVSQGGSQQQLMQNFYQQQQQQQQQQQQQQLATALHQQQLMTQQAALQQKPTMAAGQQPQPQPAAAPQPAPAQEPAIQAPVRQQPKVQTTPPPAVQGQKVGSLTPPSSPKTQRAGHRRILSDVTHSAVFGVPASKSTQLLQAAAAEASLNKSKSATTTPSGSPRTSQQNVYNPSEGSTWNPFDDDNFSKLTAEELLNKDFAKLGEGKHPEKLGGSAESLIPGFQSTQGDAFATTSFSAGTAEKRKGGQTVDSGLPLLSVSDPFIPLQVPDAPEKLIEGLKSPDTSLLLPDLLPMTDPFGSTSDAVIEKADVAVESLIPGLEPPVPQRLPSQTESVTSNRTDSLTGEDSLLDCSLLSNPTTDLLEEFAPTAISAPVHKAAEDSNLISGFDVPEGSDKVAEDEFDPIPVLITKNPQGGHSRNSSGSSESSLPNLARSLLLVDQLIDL", "assay": "MIB dose-dependent kinase inhibition assay", "type": "binding", "conditions": "read-out: IC50 in the MIB assay, H23 cell lysate, overnight 4°C"}, "GAK": {"biological_target": "T1, GAK (Homo sapiens, UniProt O14976)", "T1 sequence (O14976 1-1311)": "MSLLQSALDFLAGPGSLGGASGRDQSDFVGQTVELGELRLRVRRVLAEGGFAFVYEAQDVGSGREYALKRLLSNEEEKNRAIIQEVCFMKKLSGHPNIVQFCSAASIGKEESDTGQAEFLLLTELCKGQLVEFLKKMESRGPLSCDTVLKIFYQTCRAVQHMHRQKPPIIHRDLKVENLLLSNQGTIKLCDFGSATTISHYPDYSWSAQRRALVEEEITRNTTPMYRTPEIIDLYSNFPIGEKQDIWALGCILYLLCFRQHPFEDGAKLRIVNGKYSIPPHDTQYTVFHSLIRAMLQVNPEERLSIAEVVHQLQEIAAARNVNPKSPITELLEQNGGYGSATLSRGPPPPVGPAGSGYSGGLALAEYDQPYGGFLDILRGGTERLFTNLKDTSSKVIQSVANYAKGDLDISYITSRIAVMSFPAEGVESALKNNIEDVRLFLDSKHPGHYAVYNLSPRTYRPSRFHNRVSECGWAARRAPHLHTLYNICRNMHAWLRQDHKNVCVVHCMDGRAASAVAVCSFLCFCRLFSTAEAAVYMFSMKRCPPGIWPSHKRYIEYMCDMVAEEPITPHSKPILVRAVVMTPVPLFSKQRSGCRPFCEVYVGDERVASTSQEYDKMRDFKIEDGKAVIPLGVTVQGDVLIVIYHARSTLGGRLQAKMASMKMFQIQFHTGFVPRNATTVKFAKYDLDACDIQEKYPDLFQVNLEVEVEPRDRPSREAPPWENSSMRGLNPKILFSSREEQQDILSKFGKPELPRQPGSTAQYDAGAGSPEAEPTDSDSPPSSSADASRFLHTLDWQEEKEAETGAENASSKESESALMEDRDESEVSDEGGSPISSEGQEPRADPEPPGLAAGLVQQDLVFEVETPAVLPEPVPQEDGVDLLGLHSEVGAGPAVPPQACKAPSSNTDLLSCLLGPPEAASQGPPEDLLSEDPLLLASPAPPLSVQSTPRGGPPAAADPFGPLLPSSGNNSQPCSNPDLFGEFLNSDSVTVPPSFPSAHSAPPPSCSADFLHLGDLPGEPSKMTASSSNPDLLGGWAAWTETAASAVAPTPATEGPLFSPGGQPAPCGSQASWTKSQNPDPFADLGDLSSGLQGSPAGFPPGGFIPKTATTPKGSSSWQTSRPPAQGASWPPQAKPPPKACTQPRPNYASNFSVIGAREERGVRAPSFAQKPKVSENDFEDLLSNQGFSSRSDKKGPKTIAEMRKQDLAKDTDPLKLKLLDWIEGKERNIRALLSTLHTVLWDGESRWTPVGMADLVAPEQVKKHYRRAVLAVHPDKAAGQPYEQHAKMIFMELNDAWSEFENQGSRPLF", "assay": "MIB dose-dependent kinase inhibition assay", "type": "binding", "conditions": "read-out: IC50 in the MIB assay, H23 cell lysate, overnight 4°C"}, "YES1": {"biological_target": "YES1 (Homo sapiens, UniProt P07947)", "sequence (P07947 whole entry)": "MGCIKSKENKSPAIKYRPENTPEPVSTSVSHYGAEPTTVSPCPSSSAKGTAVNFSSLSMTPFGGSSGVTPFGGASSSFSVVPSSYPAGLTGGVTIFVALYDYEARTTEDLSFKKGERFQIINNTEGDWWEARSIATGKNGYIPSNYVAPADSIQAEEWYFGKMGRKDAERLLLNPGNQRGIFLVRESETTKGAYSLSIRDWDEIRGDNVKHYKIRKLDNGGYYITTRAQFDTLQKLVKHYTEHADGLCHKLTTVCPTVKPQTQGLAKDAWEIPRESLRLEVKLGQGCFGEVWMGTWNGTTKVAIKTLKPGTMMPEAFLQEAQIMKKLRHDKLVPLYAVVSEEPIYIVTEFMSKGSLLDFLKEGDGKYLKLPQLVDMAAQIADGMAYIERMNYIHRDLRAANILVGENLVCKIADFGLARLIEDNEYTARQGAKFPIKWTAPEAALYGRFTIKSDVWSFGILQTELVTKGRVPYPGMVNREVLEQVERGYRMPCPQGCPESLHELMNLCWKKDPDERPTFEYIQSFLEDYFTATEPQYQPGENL", "assay": "MIB dose-dependent kinase inhibition assay", "type": "binding", "conditions": "read-out: IC50 in the MIB assay, H23 cell lysate, overnight 4°C"}, "PAK4": {"system": "PAK4", "assay": "MIB washout assay", "type": "binding, Human", "conditions": "H23 cells, 1 μM 4h, MIB pulldown ratio SM1-71/SM1-71-R"}, "MAP3K11": {"system": "MAP3K11", "assay": "MIB washout assay", "type": "binding, Human", "conditions": "H23 cells, 1 μM 4h, MIB pulldown ratio SM1-71/SM1-71-R"}, "CSNK1D": {"system": "CSNK1D", "assay": "MIB washout assay", "type": "binding, Human", "conditions": "H23 cells, 1 μM 4h, MIB pulldown ratio SM1-71/SM1-71-R"}, "PIP5K1A": {"system": "PIP5K1A", "assay": "MIB washout assay", "type": "binding, Human", "conditions": "H23 cells, 1 μM 4h, MIB pulldown ratio SM1-71/SM1-71-R"}, "PIP4K2C": {"system": "PIP4K2C", "assay": "MIB washout assay", "type": "binding, Human", "conditions": "H23 cells, 1 μM 4h, MIB pulldown ratio SM1-71/SM1-71-R"}, "STK16": {"system": "STK16", "assay": "MIB washout assay", "type": "binding, Human", "conditions": "H23 cells, 1 μM 4h, MIB pulldown ratio SM1-71/SM1-71-R"}, "43 recombinant kinases": {"system": "43 recombinant kinases", "assay": "thermal stability shift assay", "type": "binding", "conditions": "21 of 43 recombinant kinases; protein 2 μM, inhibitor 10 μM"}, "MAPK3": {"biological_target": "MAPK3 (Homo sapiens, UniProt P27361)", "sequence (P27361 whole entry)": "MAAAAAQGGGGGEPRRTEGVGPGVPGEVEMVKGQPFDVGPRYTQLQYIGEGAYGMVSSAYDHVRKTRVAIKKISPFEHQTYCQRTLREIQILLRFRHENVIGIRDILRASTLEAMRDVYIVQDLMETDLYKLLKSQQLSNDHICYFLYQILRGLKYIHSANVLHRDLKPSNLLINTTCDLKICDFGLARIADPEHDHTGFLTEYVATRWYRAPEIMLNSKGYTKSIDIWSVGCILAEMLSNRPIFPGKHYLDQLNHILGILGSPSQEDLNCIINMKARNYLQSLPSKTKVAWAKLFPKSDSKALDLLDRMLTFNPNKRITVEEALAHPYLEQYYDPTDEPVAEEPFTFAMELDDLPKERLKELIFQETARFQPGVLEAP", "assay": "mass shift assay", "type": "binding", "conditions": "incubated 4 and 24h", "method_in_brief": "as §1"}},
  "data": [
    {"compound": "C=CC(=O)Nc1ccccc1Nc1nc(Nc2ccc(N3CCN(C)CC3)cc2)ncc1Cl", "note": "[SM1-71]", "values": [
      {"measurement": "BI-0h", "setting": "CDK9; 0h post-washout", "result": 0.46},
      {"measurement": "BI-6h", "setting": "CDK9; 6h post-washout", "result": 0.96},
      {"measurement": "BI-0h", "setting": "LIMK1; 0h post-washout", "result": 0.21},
      {"measurement": "BI-6h", "setting": "LIMK1; 6h post-washout", "result": 0.23},
      {"measurement": "BI-0h", "setting": "EPHA10; 0h post-washout", "result": 0.72},
      {"measurement": "BI-6h", "setting": "EPHA10; 6h post-washout", "result": 0.63},
      {"measurement": "BI-0h", "setting": "MAPK1 [1]; 0h post-washout", "result": 0.19},
      {"measurement": "BI-6h", "setting": "MAPK1 [1]; 6h post-washout", "result": 0.39},
      {"measurement": "covalent adduct formation (mass shift)", "setting": "MAPK1 [2]", "result": "formed covalent adducts"},
      {"measurement": "BI-0h", "setting": "INSR; 0h post-washout", "result": 0.52},
      {"measurement": "BI-6h", "setting": "INSR; 6h post-washout", "result": 0.76},
      {"measurement": "BI-0h", "setting": "CSNK1G1; 0h post-washout", "result": 0.55},
      {"measurement": "BI-6h", "setting": "CSNK1G1; 6h post-washout", "result": 0.81},
      {"measurement": "IC50", "setting": "SRC", "result": "< 0.01", "unit": "µM"},
      {"measurement": "IC50", "setting": "MAP2K1/2", "result": "< 0.01", "unit": "µM"},
      {"measurement": "BI-0h", "setting": "FGFR1; 0h post-washout", "result": 0.45},
      {"measurement": "BI-6h", "setting": "FGFR1; 6h post-washout", "result": 0.42},
      {"measurement": "BI-0h", "setting": "TEC; H23 cells, 1 μM 4h, 0h post-washout, MIB pulldown ratio SM1-71/SM1-71-R", "result": 1.02},
      {"measurement": "BI-6h", "setting": "TEC; H23 cells, 1 μM 4h, 6h post-washout, MIB pulldown ratio SM1-71/SM1-71-R", "result": 1.43},
      {"measurement": "Binding", "setting": "TEC; class from BI 0h and 6h", "result": "Strongly Reversible (BI0h,6h greater than 1 suggesting a strong preference for reversible mode of inhibition)"},
      {"measurement": "BI-0h", "setting": "TGFBR1; 0h post-washout", "result": 1.09},
      {"measurement": "BI-6h", "setting": "TGFBR1; 6h post-washout", "result": 0.8},
      {"measurement": "IC50", "setting": "AAK1", "result": "< 0.01", "unit": "µM"},
      {"measurement": "IC50", "setting": "GAK", "result": "< 0.01", "unit": "µM"},
      {"measurement": "IC50", "setting": "YES1", "result": "< 0.01", "unit": "µM"},
      {"measurement": "BI-0h", "setting": "PAK4; 0h post-washout", "result": 0.93},
      {"measurement": "BI-6h", "setting": "PAK4; 6h post-washout", "result": 0.9},
      {"measurement": "BI-0h", "setting": "MAP3K11; 0h post-washout", "result": 0.6},
      {"measurement": "BI-6h", "setting": "MAP3K11; 6h post-washout", "result": 0.76},
      {"measurement": "BI-0h", "setting": "CSNK1D; 0h post-washout", "result": 0.71},
      {"measurement": "BI-6h", "setting": "CSNK1D; 6h post-washout", "result": 0.78},
      {"measurement": "BI-0h", "setting": "PIP5K1A; 0h post-washout", "result": 0.56},
      {"measurement": "BI-6h", "setting": "PIP5K1A; 6h post-washout", "result": 0.75},
      {"measurement": "BI-0h", "setting": "PIP4K2C; 0h post-washout", "result": 0.8},
      {"measurement": "BI-6h", "setting": "PIP4K2C; 6h post-washout", "result": 0.6},
      {"measurement": "BI-0h", "setting": "STK16; 0h post-washout", "result": 0.51},
      {"measurement": "BI-6h", "setting": "STK16; 6h post-washout", "result": 0.76},
      {"measurement": "ΔTm shifts", "setting": "43 recombinant kinases", "result": "> 6", "unit": "°C"},
      {"measurement": "covalent adduct formation (mass shift)", "setting": "MAPK3", "result": "formed covalent adducts"}
    ]}
  ]
}
